Laboratory results taken from ChEMBL document CHEMBL1150667, “New cytotoxic constituents from the Formosan soft corals Clavularia viridis and Clavularia violacea” (2002).
Values after ≈ are worked out from the molar mass of the structure shown.

Key:
Format in all cases: functional
[1] = system: A549; experiment: Cytotoxicity against human A549 cells; conditions: for EC50: Homo sapiens, A549, read-out: ED50 (the source's name)
Summary of the method: (§1)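 Human lung adenocarcinoma (A549) and colon adenocarcinoma (HT-29) lines obtained from ATCC. Cytotoxicity assayed in cell culture following a previously published standard procedure.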

[2] = system: HT-29; experiment: Cytotoxicity against human HT-29 cells; conditions: read-out: ED50 (the source's name); summary of the method: as §1
[3] = system: P388; experiment: Cytotoxicity against mouse P388 cells; conditions: for EC50: Mus musculus, P388, read-out: ED50 (the source's name)
Summary of the method: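 Mouse lymphocytic leukemia P-388 cells obtained from an academic laboratory (University of Illinois at Chicago). Cytotoxicity assayed in cell culture following a previously published standard procedure.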

Compound | EC50 [1] [µg/mL] | EC50 [2] [µg/mL] | EC50 [3] [µg/mL] | ED50 [1] [×10⁻⁴ ug/ml] | ED50 [3] [×10⁻⁴ ug/ml]
CC(C)[C@@H](C)CC[C@@H](C)[C@H]1CC[C@H]2[C@@H]3C[C@@H](O)[C@@]4(O)C=C[C@@H](O)C(=O)[C@]4(C)[C@H]3[C@H](O)C[C@]12C [STOLONIFERONE F] | 3.69 (≈ 7.98 µM) | 6.46 (≈ 14 µM) | 2.36 (≈ 5.1 µM) | – | –
CCCCC/C=C\C[C@]1(OC(C)=O)C=CC(=O)/C1=C/C=C/CCCC(=O)OC [CLAVIRIDENONE E] | 0.41 (≈ 1.06 µM) | 1.02 (≈ 2.63 µM) | 0.11 (≈ 0.283 µM) | – | –
C=C1C(=O)O[C@H]2/C=C(\C)C[C@H](OC(C)=O)/C=C(\C)C[C@H](OC(C)=O)/C=C(\C)CC[C@H]12 [CLAVIOLIDE] | 4.91 (≈ 11.8 µM) | 0.84 (≈ 2.02 µM) | 0.38 (≈ 0.912 µM) | – | –
C=C(CC[C@@H](C)[C@H]1CC[C@H]2[C@@H]3C[C@@H](O)[C@@]4(O)C=C[C@@H](O)C(=O)[C@]4(C)[C@H]3[C@H](O)C[C@]12C)C(C)C [STOLONIFERONE G] | 3.58 (≈ 7.77 µM) | 5.86 (≈ 12.7 µM) | 2.12 (≈ 4.6 µM) | – | –
CC(C)[C@@H](C)CC[C@@H](C)[C@H]1CC[C@H]2[C@@H]3C[C@@H](O)C4=CC=CC(=O)[C@]4(C)[C@H]3[C@H](O)C[C@]12C [STOLONIFERONE E] | – | 0.0091 (≈ 0.0212 µM) | – | 3.2 | 1.2
